Activity calls are given as the source filed them. The rule behind the calls is not given here.
Experiments:
Mus musculus [1] = experiment: Inhibition of thioglycolate-induced macrophage influx into peritoneal cavity in mouse at 80 mg/kg, po BID starting 1 hr before thioglycolate challenge for 4 days; type: functional
Outline: (§1)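 Female C3H/HEN mice (22-26 g) were dosed orally with compound suspended in 0.5% hydroxypropylmethylcellulose/0.1% Tween 80 (0.2 ml per mouse). Thioglycolate (1.5 ml) was injected i.p. on day 0. On day 4, the peritoneum was lavaged with 5 ml cold PBS containing 40 units/ml heparin, and cells were counted by hemocytometer in 0.1% crystal violet. Data are mean ± SEM; Dunnett's test.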

[2] = target: Proto-oncogene tyrosine-protein kinase LCK (Mus musculus, UniProt P06240); experiment: Inhibition of mouse LCK
[3] = Protein binding in cell-culture media with human plasma at 3 uM; type: ADME, cell-free; details: read-out: PB (converted)
Outline: (§2)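 Compound at 3 μM was added to triplicate samples and incubated 1 h at 37°C. Samples were centrifuged through a 30,000-MW filter (1,500 × g, 15 min, 4°C). Percent bound was calculated from compound concentrations in the filtrate and retentate.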

[4] = target: T1, Protein kinase C zeta type (Homo sapiens, UniProt Q05513); experiment: Inhibition of human His-tagged PKCz using biotin-(amino hexanoic acid)-FKLKRKGSFKKFA-CONH2 as substrate after 40 mins by scintillation proximity assay
T1 sequence (Q05513 whole entry): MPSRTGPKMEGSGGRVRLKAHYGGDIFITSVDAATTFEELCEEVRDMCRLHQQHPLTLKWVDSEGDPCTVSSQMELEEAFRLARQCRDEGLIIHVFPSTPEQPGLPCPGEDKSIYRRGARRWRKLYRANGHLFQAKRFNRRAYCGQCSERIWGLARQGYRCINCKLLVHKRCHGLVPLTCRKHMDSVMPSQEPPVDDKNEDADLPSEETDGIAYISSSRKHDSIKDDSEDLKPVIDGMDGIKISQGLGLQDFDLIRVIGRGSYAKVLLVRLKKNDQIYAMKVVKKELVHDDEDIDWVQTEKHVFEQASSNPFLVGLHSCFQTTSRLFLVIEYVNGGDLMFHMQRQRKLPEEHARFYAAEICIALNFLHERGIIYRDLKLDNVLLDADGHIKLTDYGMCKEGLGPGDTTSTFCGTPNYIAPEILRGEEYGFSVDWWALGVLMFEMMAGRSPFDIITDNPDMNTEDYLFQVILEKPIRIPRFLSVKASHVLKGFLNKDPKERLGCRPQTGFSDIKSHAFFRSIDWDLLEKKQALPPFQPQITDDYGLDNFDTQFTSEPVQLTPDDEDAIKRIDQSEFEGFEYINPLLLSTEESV
Outline: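 Catalytic domains of the human kinases were expressed, isolated and assayed with ATP and the appropriate substrate. Compound was tested as a 10- to 12-point dose-response up to a maximal 20 μM.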

PBMC = experiment: Effect on LPS-induced PGE2 production in human PBMC at 0.03906 to 20 uM preincubated for 30 mins before LPS stimulation measured after 20 hrs by ELISA; type: functional, cell-based
Mus musculus [5] = experiment: Inhibition of thioglycolate-induced macrophage influx into peritoneal cavity in mouse at 80 mg/kg, po BID administered 7 days before and 4 days after thioglycolate challenge; type: functional; outline: as §1
Monocyte [6] = experiment: Effect on LPS-induced TNF production in human monocytes at 0.03906 to 20 uM preincubated for 30 mins before LPS stimulation measured after 20 hrs by ELISA; type: functional, cell-based
NFS-60 [7] = experiment: Antitumor activity in mouse M-NFS-60 cells allografted in CD-1 nude mouse assessed as inhibition of tumor cell growth in peritoneal cavity at 80 mg/kg, po BID starting 1 hr before challenge for 4 days measured after 4 days; type: functional, organism-based; parameters: dose 80 mg/kg
Outline: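 CD-1 nude female mice (22-26 g); 1 × 10^7 M-NFS-60 cells in PBS injected i.p. Oral dosing b.i.d. at 20 and 80 mg/kg as a suspension in 0.5% hydroxypropylmethylcellulose/0.1% Tween 80 (0.2 ml per mouse), starting 1 h before cell injection. Peritoneal cells recovered by cold PBS-heparin lavage on day 4 and counted by hemocytometer after crystal violet dilution. Mean ± SEM; Dunnett's test.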

Macrophage = experiment: Effect on LPS-induced PGE2 production in CSF-1-stimulated human macrophages at 0.03906 to 20 uM preincubated for 30 mins before LPS stimulation measured after 20 hrs by ELISA; type: functional, cell-based
Mus musculus [8] = experiment: Inhibition of LPS-stimulated IL-6 production in CSF-1 primed mouse at 40 mg/kg, po administered 4.5 hr before LPS challenge and CSF-1 priming measured […] after LPS challenge; type: functional
Osteoclast = experiment: Inhibition of human osteoclast degradation of bone assessed as reduction in 23C6(+) cells with more than 3 nuclei per cm2 of bone at 10 uM after 3 days by immunocytochemistry (reference value: 854 +/- 122 cells/cm2 of bone); type: functional
NFS-60 [9] = experiment: Growth inhibition of CSF1-stimulated mouse M-NFS-60 cells at 0.7 uM after 3 days by spectrophotometry; type: functional
[10] = Inhibition of PTH-induced Wistar rat fetal long bone degradation assessed as labeled 45Ca release in to media at 0.1 to 0.3 uM after 48 hrs by liquid scintillation spectrometry; type: functional
Outline: (§3)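 Fetal rat long bones preloaded with 45CaCl2 and incubated for 24 h. PTH and compound then added; release of labelled calcium into the medium measured 48 h later.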

[11] = Growth inhibition of CSF1-stimulated mouse M-NFS-60 cells after 3 days by spectrophotometry; type: functional; details: NFS-60, 72 h
Outline: (§4)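 Cells cultured so that added serum or growth factor gave linear growth. Compound tested as a 10- to 12-point dose-response with a top concentration of 20 μM.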

Monocyte [12] = experiment: Inhibition of LPS-stimulated growth of freshly isolated human monocytes at 1 uM preincubated for 30 mins before inducer addition measured after 5 days by WST-1 method; type: functional; details: read-out: GI
Rattus norvegicus = organism: Rattus norvegicus; experiment: Inhibition of PTH-induced Wistar rat fetal long bone degradation assessed as labeled 45Ca release in to media at 1 to 10 uM after 48 hrs by liquid scintillation spectrometry; type: functional; outline: as §3
[13] = Cmax in mouse at 20 mg/kg, po; type: ADME, organism-based; parameters: dose 20 mg/kg, route oral; details: in vivo
Outline: (§5)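 Female mice given single oral doses (20 or 80 mg/kg) in 0.5% HPMC/0.1% Tween 80. Three mice killed with CO2 per time point; plasma extracted with isopropyl alcohol/acetonitrile, then vortexed, sonicated and centrifuged. Quantified by LC/MS (APCI positive mode, multiple-reaction monitoring) against a standard curve prepared in plasma.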

HUVEC = experiment: Growth inhibition of bFGF-stimulated HUVEC after 3 days by spectrophotometry; type: cell-based; details: Homo sapiens, 72 h; outline: as §4
[14] = Protein binding in cell-culture media with rat plasma at 3 uM; type: ADME, cell-free; details: read-out: PB (converted); outline: as §2
[15] = Inhibition of human GST-tagged PKA using biotin-(6-amino caproic acid)-LRRASLGKKK-amide as substrate after 70 mins by scintillation proximity assay
Outline: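 Catalytic domains of human kinases expressed, isolated and assayed with ATP and the appropriate peptide substrate. Compound tested as a 10- to 12-point dose-response with a top concentration of 20 μM.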

[16] = Cmax in mouse at 80 mg/kg, po; type: ADME, organism-based; parameters: dose 80 mg/kg, route oral; details: in vivo; outline: as §5
Mus musculus [17] = experiment: Inhibition of LPS-stimulated IL-6 production in CSF-1 primed mouse at 40 mg/kg, po administered 0.5 hr before LPS challenge post CSF-1 priming measured […] after LPS challenge; type: functional

Proto-oncogene tyrosine-protein kinase LCK, sequence (P06240 whole entry): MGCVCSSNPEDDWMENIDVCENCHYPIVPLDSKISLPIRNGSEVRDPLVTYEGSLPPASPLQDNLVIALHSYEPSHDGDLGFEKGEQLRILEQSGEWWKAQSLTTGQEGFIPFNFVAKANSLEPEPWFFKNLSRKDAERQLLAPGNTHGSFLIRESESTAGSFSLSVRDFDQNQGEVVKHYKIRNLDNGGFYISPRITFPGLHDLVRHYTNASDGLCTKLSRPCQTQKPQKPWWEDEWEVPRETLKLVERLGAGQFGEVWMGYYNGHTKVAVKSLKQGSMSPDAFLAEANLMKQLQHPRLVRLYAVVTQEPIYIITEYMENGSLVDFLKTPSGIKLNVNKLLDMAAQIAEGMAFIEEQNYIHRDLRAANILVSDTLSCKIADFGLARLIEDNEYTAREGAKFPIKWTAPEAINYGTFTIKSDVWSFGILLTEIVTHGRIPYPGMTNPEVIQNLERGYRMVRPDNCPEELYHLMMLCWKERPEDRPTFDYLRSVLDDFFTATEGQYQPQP

Q: For `COc1ccc(COc2ccc(Cc3cnc(N)nc3N)cc2OC)cc1` [GW632580X], which inhibition in vivo at 80 mg/kg (Mus musculus [1]) is on record?
A: 25%

Q: What about the IC50 [2] of the same molecule?
A: > 10 µM

Q: What about the fraction unbound at 3 µM [3] of the same molecule?
A: 0.02

Q: And the IC50 [4]?
A: > 24 µM

Q: What about the Activity (PBMC) of the same molecule?
A: inactive

Q: And the inhibition in vivo at 80 mg/kg (Mus musculus [5])?
A: 45%

Q: And the Activity (Monocyte [6])?
A: inactive

Q: And the “growth inhibition (GI)” value (NFS-60 [7])?
A: Active

Q: What about the Activity (Macrophage) of the same molecule?
A: inactive

Q: What about the inhibition in vivo at 40 mg/kg (Mus musculus [8]) of the same molecule?
A: 49%

Q: What about the Activity (Osteoclast) of the same molecule?
A: 34 /cm2

Q: What about the “growth inhibition (GI)” value (NFS-60 [9]) of the same molecule?
A: Active

Q: And the “inhibition (INH)” value [10]?
A: 30%

Q: And the IC50 [11]?
A: 0.33 µM

Q: What about the inhibition of growth at 1 µM (Monocyte [12]) of the same molecule?
A: 50%

Q: And the inhibition (Rattus norvegicus)?
A: Active

Q: What about the Cmax [13] of the same molecule?
A: 50 nM

Q: And the IC50 (HUVEC)?
A: > 10 µM

Q: What about the fraction unbound at 3 µM [14] of the same molecule?
A: 0.05

Q: And the IC50 [15]?
A: > 10 µM

Q: And the Cmax [16]?
A: 400 nM

Q: And the inhibition in vivo at 40 mg/kg (Mus musculus [17])?
A: -6%

Source: ChEMBL document CHEMBL1955811, “Inhibition of colony-stimulating-factor-1 signaling in vivo with the orally bioavailable cFMS kinase inhibitor GW2580” (Proc Natl Acad Sci U S A, 2005)
